ChEMBL document CHEMBL4627265, “Optimization of 8-oxoadenines with toll-like-receptor 7 and 8 activity” (Bioorg Med Chem Lett, 2020)
The source made the active and inactive calls. No cut-off for these calls is given here.

What was measured:
Type in all cases: cell-based
[1] = target: T1, Toll-like receptor 8 (Homo sapiens, UniProt Q9NR97); experiment: Agonist activity at human TLR8 expressed in HEK293 cells assessed as induction of NFKappaB activity after 24 hrs by SEAP reporter gene assay
T1 sequence (Q9NR97 whole entry): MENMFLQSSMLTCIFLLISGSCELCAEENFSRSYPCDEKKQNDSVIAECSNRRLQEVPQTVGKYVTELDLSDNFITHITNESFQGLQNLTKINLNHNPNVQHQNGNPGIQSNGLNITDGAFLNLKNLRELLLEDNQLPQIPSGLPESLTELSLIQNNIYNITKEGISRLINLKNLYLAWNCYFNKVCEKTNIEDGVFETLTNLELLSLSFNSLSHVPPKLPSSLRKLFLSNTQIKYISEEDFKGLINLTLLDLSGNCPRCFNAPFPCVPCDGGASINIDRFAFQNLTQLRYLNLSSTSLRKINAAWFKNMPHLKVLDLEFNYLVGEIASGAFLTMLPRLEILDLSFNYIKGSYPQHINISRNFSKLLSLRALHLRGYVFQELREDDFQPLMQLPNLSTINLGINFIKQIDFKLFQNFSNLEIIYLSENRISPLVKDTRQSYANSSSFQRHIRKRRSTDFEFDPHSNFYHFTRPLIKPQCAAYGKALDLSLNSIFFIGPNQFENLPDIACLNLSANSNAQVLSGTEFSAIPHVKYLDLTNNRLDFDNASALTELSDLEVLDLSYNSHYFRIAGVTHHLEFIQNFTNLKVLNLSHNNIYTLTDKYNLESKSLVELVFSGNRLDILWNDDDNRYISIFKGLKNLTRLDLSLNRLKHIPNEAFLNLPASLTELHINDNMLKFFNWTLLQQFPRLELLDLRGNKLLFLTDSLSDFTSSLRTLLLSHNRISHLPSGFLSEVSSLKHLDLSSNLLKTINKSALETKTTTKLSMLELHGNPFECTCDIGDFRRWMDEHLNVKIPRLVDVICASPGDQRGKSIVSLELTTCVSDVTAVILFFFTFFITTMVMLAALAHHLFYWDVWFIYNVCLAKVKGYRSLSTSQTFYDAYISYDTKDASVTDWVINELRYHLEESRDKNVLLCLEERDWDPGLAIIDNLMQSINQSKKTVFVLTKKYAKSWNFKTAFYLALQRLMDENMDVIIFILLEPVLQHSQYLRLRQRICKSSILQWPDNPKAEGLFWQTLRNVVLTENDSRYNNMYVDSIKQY
Procedure, shortened: (§1)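 HEK293 cells stably transfected with hTLR7 or hTLR8 plus an NFκB-driven SEAP reporter, treated 24 h with compound over a μM range; SEAP secretion read out. EC50 as mean ± SD of three (TLR7) or four (TLR8) independent experiments.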

[2] = target: T2, Toll-like receptor 8 (Homo sapiens) (UniProt Q9NR97); experiment: Agonist activity at TLR8 in human PBMC assessed as TNFalpha level at 10 uM
T2 sequence (whole entry): T1 sequence (Q9NR97 whole entry)
Procedure, shortened: (§2)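 TNFα secretion by hPBMCs across a μM dose range; MEC = lowest dose tested inducing cytokine, PC = dose giving highest level, PL = peak level at 10 μM. Data representative of one of three independent donors.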

[3] = target: T2, Toll-like receptor 8 (Homo sapiens); experiment: Agonist activity at TLR8 in human PBMC assessed as TNFalpha level; procedure, shortened: as §2
[4] = target: T2, Toll-like receptor 8 (Homo sapiens); experiment: Agonist activity at TLR8 in human PBMC assessed as induction of myeloid dendritic cell maturation by measuring CD86 level at 0.1 uM after 6 hrs by flow cytometry
Procedure, shortened: (§3)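 hPBMCs stimulated 6 h at a single 0.1 μM dose; HLA-DR, MHC-I, CD80 and CD86 on mDCs and pDCs measured by flow cytometry, expressed as fold change versus unstimulated cells. Mean ± SD of three independent experiments in three different donors.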

[5] = target: T2, Toll-like receptor 8 (Homo sapiens); experiment: Agonist activity at TLR8 in human PBMC assessed as induction of myeloid dendritic cell maturation by measuring HLA-DR level at 0.1 uM after 6 hrs by flow cytometry; procedure, shortened: as §3
[6] = target: T3, Toll-like receptor 7 (Homo sapiens, UniProt Q9NYK1); experiment: Agonist activity at human TLR7 expressed in HEK293 cells assessed as induction of NFKappaB activity after 24 hrs by SEAP reporter gene assay; procedure, shortened: as §1
T3 sequence (Q9NYK1 whole entry): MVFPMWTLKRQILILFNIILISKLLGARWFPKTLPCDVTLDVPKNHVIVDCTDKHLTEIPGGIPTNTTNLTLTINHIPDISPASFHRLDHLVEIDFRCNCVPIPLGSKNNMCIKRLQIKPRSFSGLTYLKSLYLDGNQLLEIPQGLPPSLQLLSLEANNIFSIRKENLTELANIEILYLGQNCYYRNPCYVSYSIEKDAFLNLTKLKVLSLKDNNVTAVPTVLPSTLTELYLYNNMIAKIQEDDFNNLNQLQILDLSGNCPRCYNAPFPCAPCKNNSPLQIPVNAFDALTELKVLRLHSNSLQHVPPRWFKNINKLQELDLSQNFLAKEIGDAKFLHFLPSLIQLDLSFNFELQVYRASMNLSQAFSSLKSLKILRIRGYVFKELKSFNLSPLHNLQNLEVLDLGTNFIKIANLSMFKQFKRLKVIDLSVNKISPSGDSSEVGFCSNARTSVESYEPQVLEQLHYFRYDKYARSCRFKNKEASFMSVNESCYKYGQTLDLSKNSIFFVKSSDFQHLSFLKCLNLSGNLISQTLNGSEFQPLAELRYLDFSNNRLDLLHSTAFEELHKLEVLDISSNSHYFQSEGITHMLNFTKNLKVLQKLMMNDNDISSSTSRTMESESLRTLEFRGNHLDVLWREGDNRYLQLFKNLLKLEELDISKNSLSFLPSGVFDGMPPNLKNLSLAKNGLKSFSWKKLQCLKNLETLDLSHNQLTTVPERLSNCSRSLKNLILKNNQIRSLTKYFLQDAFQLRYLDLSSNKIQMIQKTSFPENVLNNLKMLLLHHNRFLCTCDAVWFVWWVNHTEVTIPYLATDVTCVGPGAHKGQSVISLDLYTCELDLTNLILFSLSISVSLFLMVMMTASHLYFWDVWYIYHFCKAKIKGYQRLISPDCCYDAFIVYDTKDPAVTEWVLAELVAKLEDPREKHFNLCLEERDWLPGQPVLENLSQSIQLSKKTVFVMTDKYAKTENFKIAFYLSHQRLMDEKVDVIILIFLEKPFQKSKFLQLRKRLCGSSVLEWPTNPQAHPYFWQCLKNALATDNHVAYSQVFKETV

[7] = target: T4, Toll-like receptor 7 (Homo sapiens) (UniProt Q9NYK1); experiment: Agonist activity at TLR7 in human PBMC assessed as IFNalpha stimulation at 10 uM
T4 sequence (whole entry): T3 sequence (Q9NYK1 whole entry)
Procedure, shortened: (§4)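 IFNα secretion by hPBMCs across a μM dose range; MEC = lowest dose tested inducing cytokine, PC = dose giving highest level, PL = peak level at 10 μM. Data representative of one of three independent donors.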

[8] = target: TLR7 and TLR8 (Homo sapiens) (UniProt Q9NYK1+Q9NR97); experiment: Agonist activity at TLR7/TLR8 in human PBMC assessed as IFN alpha level; procedure, shortened: as §4
[9] = target: T2, Toll-like receptor 8 (Homo sapiens); experiment: Agonist activity at TLR8 in human PBMC assessed as induction of myeloid dendritic cell maturation by measuring increase in CD80 level at 0.1 uM after 6 hrs by flow cytometry relative to control; procedure, shortened: as §3

EC50 [1]: 2.14 µM | Activity [2]: 10300 pg/mL | MEC [3]: 2 µM | Activity [4]: inactive | Activity [5]: inactive | EC50 [6]: 4.06 µM | Activity [7]: 4750 pg/mL | ECmax [8]: 0.08 µM | MEC [8]: 0.016 µM | fold change (FC) [9]: 1.5
SMILES: CCC[C@H](C)Oc1nc(N)c2[nH]c(=O)n(CC3CCN(CCO)CC3)c2n1
